Test results reported in ChEMBL document CHEMBL1765011, “Synthesis and c-Met kinase inhibition of 3,5-disubstituted and 3,5,7-trisubstituted quinolines: identification of 3-(4-acetylpiperazin-1-yl)-5-(3-nitrobenzylamino)-7- (trifluoromethyl)quinoline as a novel anticancer agent” (J Med Chem, 2011).

What was measured:
[1] = biological target: T1, Hepatocyte growth factor receptor (Homo sapiens, UniProt P08581); test: Inhibition of purified recombinant c-Met after 60 mins by ELISA
[2] = biological target: T1, Hepatocyte growth factor receptor; test: Inhibition of purified recombinant c-Met at 10 uM after 60 mins by ELISA
SNU1 = test: Antiproliferative activity against human SNU1 cells after 72 hrs; details: SNU1, 72 h
BaF3 [3] = test: Antiproliferative activity against mouse BAF3 cells expressing TPR-Met after 72 hrs in presence of IL-3; assay type: functional, cell-based; details: BaF3, 72 h
Procedure, shortened: (§1)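 Cells were seeded and exposed next day to a range of compound concentrations for 72 h. Proliferation was read by sulforhodamine B or MTT assay, and IC50 derived.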

NIH3T3 [4] = test: Antiproliferative activity against mouse NIH/3T3 cells after 72 hrs; assay type: functional, cell-based; details: NIH3T3, 72 h; procedure, shortened: as §1
NCI-H1993 = test: Antiproliferative activity against human NCI-H1993 cells after 72 hrs; details: NCI-H1993, 72 h
MKN-45 = test: Antiproliferative activity against human MKN45 cells after 72 hrs; details: MKN-45, 72 h
NCI-H441 = test: Antiproliferative activity against human NCI-H441 cells after 72 hrs; details: NCI-H441, 72 h
BXPC-3 = test: Antiproliferative activity against human BxPC3 cells after 72 hrs; details: BXPC-3, 72 h
MDA-MB-231 = test: Antiproliferative activity against human MDA-MB-231 cells after 72 hrs; details: MDA-MB-231, 72 h
BaF3 [5] = test: Antiproliferative activity against mouse BAF3 cells expressing TPR-Met after 72 hrs in absence of IL-3; assay type: functional, cell-based; details: BaF3, 72 h; procedure, shortened: as §1
MCF7 = test: Antiproliferative activity against human MCF7 cells after 72 hrs; details: MCF7, 72 h
NIH3T3 [6] = test: Antiproliferative activity against mouse NIH/3T3 cells expressing TPR-Met after 72 hrs; assay type: functional, cell-based; details: NIH3T3, 72 h; procedure, shortened: as §1
SNU-5 = test: Antiproliferative activity against human SNU5 cells after 72 hrs; details: SNU-5, 72 h
[7] = biological target: Hepatocyte growth factor receptor (Mus musculus) (UniProt P16056); test: Inhibition of TPR-MET autophosphorylation in mouse NIH3T3 cells after 4 hrs by Western blotting; assay type: cell-based
Procedure, shortened: (§2)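 Exponentially growing cells were treated with compound for 4 h at 37 °C and lysed in SDS sample buffer. Lysates were run on 10% SDS-PAGE and blotted to nitrocellulose. Blots were probed for phospho-c-Met and total c-Met, with GAPDH as loading control, and detected by ECL.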

[8] = biological target: Hepatocyte growth factor receptor (Mus musculus) (UniProt P16056); test: Inhibition of TPR-MET autophosphorylation in mouse BaF3 cells after 4 hrs by Western blotting; assay type: cell-based; procedure, shortened: as §2
[9] = Tmax in mouse at 20 mg/kg, po; assay type: ADME, organism-based; set-up: dose 20 mg/kg, route oral; details: in vivo
[10] = Half life in mouse at 10 mg/kg, iv; assay type: ADME, organism-based; set-up: dose 10 mg/kg, route intravenous; details: in vivo
Procedure, shortened: (§3)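 Single iv dose of 10 mg/kg to mice, vehicle DMSO/Tween 80/normal saline. Clearance and half-life were derived from plasma concentration-time data. Average of three runs.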

[11] = Volume of distribution at steady state in mouse at 10 mg/kg, iv; assay type: ADME, organism-based; set-up: dose 10 mg/kg, route intravenous; details: in vivo, read-out: Vdss
[12] = AUC (0 to infinity) in mouse at 20 mg/kg, po; assay type: ADME, organism-based; set-up: dose 20 mg/kg, route oral, time infinity; details: plasma
Procedure, shortened: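 Mice dosed orally at 20 mg/kg in DMSO/Tween 80/normal saline vehicle; plasma concentration-time profile used to derive AUC0-∞. Values are the average of three runs.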

[13] = Cmax in mouse at 20 mg/kg, po; assay type: ADME, organism-based; set-up: dose 20 mg/kg, route oral; details: in vivo
Procedure, shortened: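 Oral 20 mg/kg single dose to mice, vehicle DMSO/Tween 80/normal saline. Cmax was read from the plasma concentration-time profile. Average of three runs.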

[14] = Oral bioavailability in mouse at 20 mg/kg; assay type: ADME, organism-based; details: in vivo
[15] = Clearance in mouse at 10 mg/kg, iv; assay type: ADME, organism-based; set-up: dose 10 mg/kg, route intravenous; details: in vivo; procedure, shortened: as §3
[16] = Volume of distribution at steady state in mouse at 2.5 mg/kg, iv; assay type: ADME, organism-based; set-up: dose 2.5 mg/kg, route intravenous; details: in vivo, read-out: Vdss
[17] = Clearance in mouse at 2.5 mg/kg, iv; assay type: ADME, organism-based; set-up: dose 2.5 mg/kg, route intravenous; details: in vivo
Procedure, shortened: (§4)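 Single iv dose to mice in DMSO/Tween 80/normal saline vehicle, reduced to 2.5 mg/kg because of poor solubility. Clearance and half-life were taken from plasma concentration-time data. Average of three runs.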

[18] = Half life in mouse at 2.5 mg/kg, iv; assay type: ADME, organism-based; set-up: dose 2.5 mg/kg, route intravenous; details: in vivo; procedure, shortened: as §4

Hepatocyte growth factor receptor (Mus musculus), sequence (P16056 whole entry): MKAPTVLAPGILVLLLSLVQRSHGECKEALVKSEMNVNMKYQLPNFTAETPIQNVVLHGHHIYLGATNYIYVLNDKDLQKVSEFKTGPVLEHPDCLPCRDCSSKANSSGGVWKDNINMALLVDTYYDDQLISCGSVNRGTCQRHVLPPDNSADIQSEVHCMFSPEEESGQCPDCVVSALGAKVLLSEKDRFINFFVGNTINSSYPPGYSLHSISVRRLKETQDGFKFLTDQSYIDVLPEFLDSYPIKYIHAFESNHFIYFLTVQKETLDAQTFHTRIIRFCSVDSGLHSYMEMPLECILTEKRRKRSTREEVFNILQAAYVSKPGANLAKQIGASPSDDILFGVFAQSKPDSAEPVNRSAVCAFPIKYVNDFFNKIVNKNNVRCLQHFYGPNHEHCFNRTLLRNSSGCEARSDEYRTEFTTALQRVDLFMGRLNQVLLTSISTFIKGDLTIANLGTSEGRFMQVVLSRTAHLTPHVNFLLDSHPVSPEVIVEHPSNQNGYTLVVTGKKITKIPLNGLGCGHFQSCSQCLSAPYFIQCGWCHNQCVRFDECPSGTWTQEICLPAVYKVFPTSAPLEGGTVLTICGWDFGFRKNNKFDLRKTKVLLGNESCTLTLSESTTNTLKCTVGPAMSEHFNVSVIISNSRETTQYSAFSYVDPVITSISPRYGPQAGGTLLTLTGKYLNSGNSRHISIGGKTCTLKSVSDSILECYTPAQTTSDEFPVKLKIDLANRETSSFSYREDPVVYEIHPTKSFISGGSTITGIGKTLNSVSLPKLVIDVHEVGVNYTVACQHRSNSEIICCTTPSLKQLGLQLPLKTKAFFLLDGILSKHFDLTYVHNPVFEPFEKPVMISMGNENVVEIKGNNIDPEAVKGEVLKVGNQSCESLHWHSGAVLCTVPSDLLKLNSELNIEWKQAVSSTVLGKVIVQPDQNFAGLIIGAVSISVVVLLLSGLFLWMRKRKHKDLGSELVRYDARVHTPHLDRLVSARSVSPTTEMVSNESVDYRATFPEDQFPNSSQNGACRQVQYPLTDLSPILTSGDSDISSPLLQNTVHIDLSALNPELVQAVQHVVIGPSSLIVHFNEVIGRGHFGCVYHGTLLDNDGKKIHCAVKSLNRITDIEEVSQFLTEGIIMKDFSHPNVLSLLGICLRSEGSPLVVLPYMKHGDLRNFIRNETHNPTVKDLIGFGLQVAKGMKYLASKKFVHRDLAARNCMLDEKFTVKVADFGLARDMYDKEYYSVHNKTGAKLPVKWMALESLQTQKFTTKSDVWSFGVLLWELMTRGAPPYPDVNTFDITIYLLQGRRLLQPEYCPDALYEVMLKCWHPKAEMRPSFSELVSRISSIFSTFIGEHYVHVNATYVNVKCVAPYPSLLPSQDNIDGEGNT
T1 sequence (P08581 whole entry): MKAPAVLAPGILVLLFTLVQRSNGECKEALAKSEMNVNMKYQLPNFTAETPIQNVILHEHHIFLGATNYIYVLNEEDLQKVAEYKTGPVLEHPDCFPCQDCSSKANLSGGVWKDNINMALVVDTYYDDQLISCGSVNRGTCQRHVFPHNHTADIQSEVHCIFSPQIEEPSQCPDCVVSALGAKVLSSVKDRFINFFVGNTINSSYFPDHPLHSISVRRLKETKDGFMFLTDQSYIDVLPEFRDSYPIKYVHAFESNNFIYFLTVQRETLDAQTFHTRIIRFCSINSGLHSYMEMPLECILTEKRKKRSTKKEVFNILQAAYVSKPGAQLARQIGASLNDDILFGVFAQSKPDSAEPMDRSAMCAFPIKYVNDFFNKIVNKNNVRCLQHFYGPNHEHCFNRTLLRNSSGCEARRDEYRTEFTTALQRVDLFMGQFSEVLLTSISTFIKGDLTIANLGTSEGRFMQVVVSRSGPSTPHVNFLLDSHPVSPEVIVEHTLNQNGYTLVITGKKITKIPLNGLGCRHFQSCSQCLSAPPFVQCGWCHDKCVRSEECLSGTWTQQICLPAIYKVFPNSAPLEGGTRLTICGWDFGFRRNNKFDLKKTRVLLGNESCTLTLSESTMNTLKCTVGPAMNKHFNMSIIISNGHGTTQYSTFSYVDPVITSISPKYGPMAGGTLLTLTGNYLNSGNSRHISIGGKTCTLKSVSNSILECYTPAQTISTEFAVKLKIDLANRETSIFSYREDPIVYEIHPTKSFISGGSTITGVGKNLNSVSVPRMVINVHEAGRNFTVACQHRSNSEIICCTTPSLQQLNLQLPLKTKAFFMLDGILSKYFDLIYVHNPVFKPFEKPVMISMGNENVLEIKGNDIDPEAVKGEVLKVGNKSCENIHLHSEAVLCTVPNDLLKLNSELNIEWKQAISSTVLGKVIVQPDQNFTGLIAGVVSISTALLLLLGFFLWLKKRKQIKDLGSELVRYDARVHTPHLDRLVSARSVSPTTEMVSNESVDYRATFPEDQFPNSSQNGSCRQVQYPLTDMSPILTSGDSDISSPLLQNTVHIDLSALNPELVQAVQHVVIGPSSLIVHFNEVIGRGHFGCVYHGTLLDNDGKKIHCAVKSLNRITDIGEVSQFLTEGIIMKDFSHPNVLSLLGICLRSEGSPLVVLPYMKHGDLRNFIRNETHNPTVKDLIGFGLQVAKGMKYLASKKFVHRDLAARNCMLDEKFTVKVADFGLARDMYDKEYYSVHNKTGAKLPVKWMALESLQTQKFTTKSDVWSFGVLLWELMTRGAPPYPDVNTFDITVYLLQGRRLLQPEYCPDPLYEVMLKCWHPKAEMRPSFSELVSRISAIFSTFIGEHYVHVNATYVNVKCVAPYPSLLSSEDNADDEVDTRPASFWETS

CC(=O)N1CCN(c2cnc3cccc(NCc4cccc([N+](=O)[O-])c4)c3c2)CC1
IC50 [1]: 0.11 µM

CN1CCN(c2cnc3cccc(-c4cccc(O)c4)c3c2)CC1
inhibition [2]: 30.7%

CCN1CCN(c2cnc3cc(C(F)(F)F)cc(NCc4cccc(O)c4)c3c2)CC1
IC50 [1]: 0.23 µM

CC(=O)N1CCN(c2cnc3cccc(NC(=O)Nc4cccc([N+](=O)[O-])c4)c3c2)CC1
IC50 [1]: 22.4 µM

CC(=O)N1CCN(c2cnc3cccc(NC(=S)Nc4cccc([N+](=O)[O-])c4)c3c2)CC1
inhibition [2]: 13.9%

CN1CCN(c2cnc3cccc(-c4ccc(F)cc4)c3c2)CC1
inhibition [2]: 29.9%

CN1CCN(c2cnc3cccc(OC(=O)c4cccc([N+](=O)[O-])c4)c3c2)CC1
inhibition [2]: 7.3%

CN1CCN(c2cnc3cc(C(F)(F)F)cc(NS(=O)(=O)c4cccc([N+](=O)[O-])c4)c3c2)CC1
IC50 [1]: 0.099 µM

CN1CCN(c2cnc3cccc(NC(=S)Nc4cccc([N+](=O)[O-])c4)c3c2)CC1
inhibition [2]: 12.4%

CN1CCN(c2cnc3cc(NCc4cccc([N+](=O)[O-])c4)cc(C(F)(F)F)c3c2)CC1
inhibition [2]: 8.9%

CN1CCN(c2cnc3cccc(OC(=O)c4cccn(-c5ccc(F)cc5)c4=O)c3c2)CC1
inhibition [2]: 12.6%

CN1CCN(c2cnc3cccc(-c4ccco4)c3c2)CC1
IC50 [1]: 12.7 µM

COC(=O)N1CCN(c2cnc3cc(C(F)(F)F)cc(NCc4cccc([N+](=O)[O-])c4)c3c2)CC1
IC50 [1]: 0.043 µM

CC(C)(C)OC(=O)N1CCN(c2cnc3cc(C(F)(F)F)cc(NCc4cccc([N+](=O)[O-])c4)c3c2)CC1
IC50 [1]: 0.0106 µM

CN1CCN(c2cnc3cccc(OCc4cccc([N+](=O)[O-])c4)c3c2)CC1
IC50 [1]: 0.14 µM

CN1CCN(c2cnc3cccc(OCc4cccc(F)c4)c3c2)CC1
inhibition [2]: 25.8%

CN1CCN(c2cnc3cccc(OS(=O)(=O)c4cccc([N+](=O)[O-])c4)c3c2)CC1
IC50 [1]: 1.2 µM

CN1CCN(c2cnc3cccc(-c4ccc5ccccc5c4)c3c2)CC1
IC50 [1]: 5.8 µM

O=[N+]([O-])c1cccc(CNc2cc(C(F)(F)F)cc3ncc(N4CCNCC4)cc23)c1
IC50 [1]: 0.0022 µM

Cc1[nH]c(/C=C2\C(=O)Nc3ccc(S(=O)(=O)N(C)c4cccc(Cl)c4)cc32)c(C)c1C(=O)N1CCN(C)CC1
IC50 (SNU1): 7 µM
IC50 (BaF3 [3]): 6.4 µM
IC50 (NIH3T3 [4]): ≥ 50 µM
IC50 (NCI-H1993): 7.3 µM
IC50 [1]: 0.014 µM
IC50 (MKN-45): 1.3 µM
IC50 (NCI-H441): 13 µM
IC50 (BXPC-3): 16 µM
IC50 (MDA-MB-231): 11 µM
IC50 (BaF3 [5]): 0.53 µM
IC50 (MCF7): 6.2 µM
IC50 (NIH3T3 [6]): 6.5 µM
IC50 (SNU-5): 0.8 µM

CN1CCN(c2cnc3cccc(NS(=O)(=O)c4cccc([N+](=O)[O-])c4)c3c2)CC1
IC50 [1]: 3.44 µM

CN1CCN(c2cnc3cccc(OCc4cccc(C#N)c4)c3c2)CC1
IC50 [1]: 12.3 µM

CN1CCN(c2cnc3cccc(NC(=O)Nc4cccc([N+](=O)[O-])c4)c3c2)CC1
inhibition [2]: 25.2%

CC(=O)N1CCN(c2cnc3cccc(NS(=O)(=O)c4cccc([N+](=O)[O-])c4)c3c2)CC1
IC50 [1]: 2.56 µM

O=C(O)CN1CCN(c2cnc3cc(C(F)(F)F)cc(NCc4cccc([N+](=O)[O-])c4)c3c2)CC1
IC50 [1]: 0.0044 µM

CCN1CCN(c2cnc3cc(NCc4cccc([N+](=O)[O-])c4)cc(C(F)(F)F)c3c2)CC1
inhibition [2]: 46.6%

CCOC(=O)CN1CCN(c2cnc3cc(C(F)(F)F)cc(NCc4cccc([N+](=O)[O-])c4)c3c2)CC1
inhibition [7]: Dose-dependent effect
inhibition [8]: Dose-dependent effect
IC50 (BaF3 [3]): 14.1 µM
Tmax [9]: 0.5 h
IC50 (NIH3T3 [4]): ≥ 50 µM
half-life [10]: 1.13 h
Vd [11]: 1.36 L/kg
IC50 [1]: 0.00077 µM
AUC(0-inf) [12]: 700 ng·h/mL
Cmax [13]: 279 ng/mL
IC50 (BaF3 [5]): 1.4 µM
IC50 (NIH3T3 [6]): 5.9 µM
bioavailability [14]: 8.2%
clearance [15]: 40.5 mL/min/kg

CN1CCN(c2cnc3cccc(-c4cccc([N+](=O)[O-])c4)c3c2)CC1
IC50 [1]: 2.3 µM

CN1CCN(c2cnc3cc(C(F)(F)F)cc(OCc4cccc([N+](=O)[O-])c4)c3c2)CC1
IC50 [1]: 0.0027 µM

CN1CCN(c2cnc3cccc(NCc4cccc([N+](=O)[O-])c4)c3c2)CC1
IC50 [1]: 0.166 µM

CN1CCN(c2cnc3cc(C(F)(F)F)cc(NCc4cccnc4)c3c2)CC1
IC50 [1]: 0.16 µM

CCN1CCN(c2cnc3cc(C(F)(F)F)cc(NCc4ccc(F)cc4)c3c2)CC1
IC50 [1]: 10 µM

CCN1CCN(c2cnc3cc(C(F)(F)F)cc(NCc4cccc([N+](=O)[O-])c4)c3c2)CC1
inhibition [7]: Dose-dependent effect
inhibition [8]: Dose-dependent effect
IC50 (BaF3 [3]): 10.1 µM
IC50 (NIH3T3 [4]): 13.2 µM
IC50 [1]: 0.00101 µM
IC50 (BaF3 [5]): 0.37 µM
IC50 (NIH3T3 [6]): 2.6 µM

O=[N+]([O-])c1cccc(CNc2cc(C(F)(F)F)cc3ncc(N4CCOCC4)cc23)c1
inhibition [7]: Dose-dependent effect
inhibition [8]: Dose-dependent effect
IC50 (BaF3 [3]): ≥ 50 µM
IC50 (NIH3T3 [4]): ≥ 50 µM
IC50 [1]: 0.00072 µM
IC50 (BaF3 [5]): 4.2 µM
IC50 (NIH3T3 [6]): 4 µM

CS(=O)(=O)N1CCN(c2cnc3cc(C(F)(F)F)cc(NCc4cccc([N+](=O)[O-])c4)c3c2)CC1
inhibition [7]: Dose-dependent effect
inhibition [8]: Dose-dependent effect
IC50 (BaF3 [3]): ≥ 50 µM
Tmax [9]: 1.33 h
IC50 (NIH3T3 [4]): ≥ 50 µM
IC50 [1]: 0.00082 µM
AUC(0-inf) [12]: 366 ng·h/mL
Cmax [13]: 59.3 ng/mL
Vd [16]: 1.72 L/kg
clearance [17]: 43.3 mL/min/kg
IC50 (BaF3 [5]): 8.8 µM
IC50 (NIH3T3 [6]): 2.2 µM
bioavailability [14]: 3.7%
half-life [18]: 0.97 h

O=[N+]([O-])c1cccc(CNc2cc(C(F)(F)F)cc3ncc(N4CCCCC4)cc23)c1
IC50 [1]: 0.0034 µM

CN1CCN(c2cnc3cccc(NC(=O)c4cccn(-c5ccc(F)cc5)c4=O)c3c2)CC1
IC50 [1]: 5.3 µM

CCN1CCN(c2cnc3cc(C(F)(F)F)cc(NCc4cccc(C#N)c4)c3c2)CC1
IC50 [1]: 0.0056 µM

O=[N+]([O-])c1cccc(CNc2cc(C(F)(F)F)cc3ncc(N4CCN(S(=O)(=O)C5CC5)CC4)cc23)c1
inhibition [7]: Dose-dependent effect
inhibition [8]: Dose-dependent effect
IC50 (BaF3 [3]): ≥ 50 µM
IC50 (NIH3T3 [4]): ≥ 50 µM
IC50 [1]: 0.00084 µM
IC50 (BaF3 [5]): 0.5 µM
IC50 (NIH3T3 [6]): 1.4 µM

CN1CCN(c2cnc3cccc(-c4cccs4)c3c2)CC1
IC50 [1]: 14.3 µM

CN1CCN(c2cnc3cc(C(F)(F)F)cc(NCc4cccc(F)c4)c3c2)CC1
IC50 [1]: 0.45 µM
